{"source": "ChEMBL document CHEMBL1667822", "about": "“Selective antagonists of mouse trace amine-associated receptor 1 (mTAAR1): discovery of EPPTB (RO5212773)” (Bioorg Med Chem Lett, 2011)", "key": {"[1]": {"biological_target": "D(1A) dopamine receptor (Homo sapiens) (UniProt P21728)", "sequence (P21728 whole entry)": "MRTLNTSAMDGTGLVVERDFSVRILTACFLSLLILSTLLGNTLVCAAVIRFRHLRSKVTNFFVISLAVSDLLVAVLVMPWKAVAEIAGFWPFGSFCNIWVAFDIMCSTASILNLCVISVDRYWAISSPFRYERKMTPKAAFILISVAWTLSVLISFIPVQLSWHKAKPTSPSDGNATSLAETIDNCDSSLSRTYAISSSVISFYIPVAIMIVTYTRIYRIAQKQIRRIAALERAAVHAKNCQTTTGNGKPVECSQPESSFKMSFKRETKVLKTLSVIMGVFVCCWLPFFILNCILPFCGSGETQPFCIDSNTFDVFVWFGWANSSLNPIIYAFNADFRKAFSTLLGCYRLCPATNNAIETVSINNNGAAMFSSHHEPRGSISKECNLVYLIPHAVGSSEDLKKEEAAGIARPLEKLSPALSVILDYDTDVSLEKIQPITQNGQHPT", "test": "Displacement of [3H]SCH 23390 from human recombinant dopamine D1 receptor expressed in CHO cells", "format": "cell-based", "settings": "concentration not given here"}, "[2]": {"biological_target": "5-hydroxytryptamine receptor 5A (Homo sapiens) (UniProt P47898)", "test": "Displacement of [3H]LSD from human recombinant 5HT5A receptor expressed in CHO cells", "format": "cell-based", "settings": "concentration not given here"}, "[3]": {"biological_target": "Sodium-dependent noradrenaline transporter (Homo sapiens) (UniProt P23975)", "sequence (P23975 whole entry)": "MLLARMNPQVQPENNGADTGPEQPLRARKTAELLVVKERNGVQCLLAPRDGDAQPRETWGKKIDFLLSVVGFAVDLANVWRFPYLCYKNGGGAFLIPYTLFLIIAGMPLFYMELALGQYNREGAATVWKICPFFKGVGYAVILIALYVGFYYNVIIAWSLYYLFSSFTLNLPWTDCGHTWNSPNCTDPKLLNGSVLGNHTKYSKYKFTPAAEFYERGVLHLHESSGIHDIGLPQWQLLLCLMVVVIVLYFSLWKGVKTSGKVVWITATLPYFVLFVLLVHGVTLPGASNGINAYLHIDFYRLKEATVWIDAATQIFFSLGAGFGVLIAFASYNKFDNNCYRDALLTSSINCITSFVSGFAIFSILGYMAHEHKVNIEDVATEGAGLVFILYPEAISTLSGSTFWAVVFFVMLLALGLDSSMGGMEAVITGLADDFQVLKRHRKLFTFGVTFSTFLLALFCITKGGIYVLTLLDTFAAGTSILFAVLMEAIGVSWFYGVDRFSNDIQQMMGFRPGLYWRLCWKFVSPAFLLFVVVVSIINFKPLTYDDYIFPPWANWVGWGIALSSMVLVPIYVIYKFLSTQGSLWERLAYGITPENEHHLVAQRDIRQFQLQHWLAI", "test": "Inhibition of human norepinephrine transporter at 10 uM"}, "[4]": {"biological_target": "5-hydroxytryptamine receptor 1B (Rattus norvegicus) (UniProt P28564)", "sequence (P28564 whole entry)": "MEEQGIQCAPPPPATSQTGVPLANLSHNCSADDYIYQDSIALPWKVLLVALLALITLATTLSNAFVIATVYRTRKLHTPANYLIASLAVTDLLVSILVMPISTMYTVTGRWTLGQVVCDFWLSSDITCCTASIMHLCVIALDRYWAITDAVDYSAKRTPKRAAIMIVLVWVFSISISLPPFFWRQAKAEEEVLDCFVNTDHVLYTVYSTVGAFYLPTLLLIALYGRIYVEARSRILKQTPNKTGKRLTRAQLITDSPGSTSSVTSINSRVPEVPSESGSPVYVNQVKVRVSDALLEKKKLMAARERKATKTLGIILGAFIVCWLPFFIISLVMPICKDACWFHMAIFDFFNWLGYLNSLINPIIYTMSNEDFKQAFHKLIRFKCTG", "test": "Displacement of [125I]CYP from 5HT1B receptor expressed in rat cerebral cortex", "format": "tissue-based", "settings": "concentration not given here"}, "[5]": {"test": "Ratio of drug level in brain to plasma in mouse at 5 mg/kg, ip", "format": "ADME, organism-based", "design": "dose 5 mg/kg, route intraperitoneal", "settings": "read-out: BPR", "summary_of_the_method": "(§1)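 Single-dose pharmacokinetics in mice with parenteral dosing, either 2.5 mg/kg iv or 5 mg/kg ip. Drug levels were measured in plasma, with brain exposure taken as the brain/plasma concentration ratio.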"}, "[6]": {"biological_target": "5-hydroxytryptamine receptor 2A (Homo sapiens) (UniProt P28223)", "sequence (P28223 whole entry)": "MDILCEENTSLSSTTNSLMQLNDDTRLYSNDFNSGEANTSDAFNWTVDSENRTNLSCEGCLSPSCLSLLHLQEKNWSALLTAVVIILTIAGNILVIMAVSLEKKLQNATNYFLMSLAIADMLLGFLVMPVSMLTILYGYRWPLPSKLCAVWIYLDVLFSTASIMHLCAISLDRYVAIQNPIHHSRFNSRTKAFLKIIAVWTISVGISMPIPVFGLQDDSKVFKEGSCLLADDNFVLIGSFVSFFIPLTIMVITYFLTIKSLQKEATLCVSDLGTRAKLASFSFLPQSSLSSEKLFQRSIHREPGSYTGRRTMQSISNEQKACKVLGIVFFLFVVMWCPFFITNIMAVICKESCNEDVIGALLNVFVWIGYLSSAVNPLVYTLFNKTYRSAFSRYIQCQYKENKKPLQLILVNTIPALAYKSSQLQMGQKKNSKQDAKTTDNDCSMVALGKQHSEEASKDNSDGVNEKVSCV", "test": "Displacement of [3H]Ketanserin from human recombinant 5HT2A receptor expressed in HEK293 cells", "format": "cell-based", "settings": "concentration not given here"}, "[7]": {"biological_target": "C-X-C chemokine receptor type 2 (Homo sapiens) (UniProt P25025)", "sequence (P25025 whole entry)": "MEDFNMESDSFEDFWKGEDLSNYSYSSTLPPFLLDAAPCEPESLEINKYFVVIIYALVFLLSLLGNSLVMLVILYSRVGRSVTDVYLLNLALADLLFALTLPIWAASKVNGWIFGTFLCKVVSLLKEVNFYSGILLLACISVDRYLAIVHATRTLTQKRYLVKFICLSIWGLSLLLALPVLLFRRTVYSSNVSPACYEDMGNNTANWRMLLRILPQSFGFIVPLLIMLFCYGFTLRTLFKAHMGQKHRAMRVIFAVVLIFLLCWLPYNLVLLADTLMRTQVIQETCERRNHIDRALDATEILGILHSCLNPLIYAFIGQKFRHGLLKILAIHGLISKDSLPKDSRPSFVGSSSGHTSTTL", "test": "Displacement of [125I]IL-8 from human recombinant CXCR2 receptor expressed in HEK293 cells", "format": "cell-based", "settings": "concentration not given here"}, "[8]": {"biological_target": "Histamine H1 receptor (Homo sapiens) (UniProt P35367)", "test": "Displacement of [3H]pyrilamine from human recombinant histamine H1 receptor expressed in HEK293 cells", "format": "cell-based", "settings": "concentration not given here"}, "[9]": {"biological_target": "Neurotensin receptor type 1 (Homo sapiens) (UniProt P30989)", "test": "Displacement of [125I]Tyr3-neurotensin from human recombinant NT1 receptor expressed in H recombinant CHO cells", "format": "cell-based", "settings": "concentration not given here"}, "[10]": {"biological_target": "Adrenergic receptor alpha-1 (Rattus norvegicus) (UniProt P15823+P23944+P43140)", "test": "Displacement of [3H]prazosine from alpha1 receptor in rat cerebral cortex", "format": "tissue-based", "settings": "concentration not given here"}, "[11]": {"biological_target": "Galanin receptor type 2 (Homo sapiens) (UniProt O43603)", "sequence (O43603 whole entry)": "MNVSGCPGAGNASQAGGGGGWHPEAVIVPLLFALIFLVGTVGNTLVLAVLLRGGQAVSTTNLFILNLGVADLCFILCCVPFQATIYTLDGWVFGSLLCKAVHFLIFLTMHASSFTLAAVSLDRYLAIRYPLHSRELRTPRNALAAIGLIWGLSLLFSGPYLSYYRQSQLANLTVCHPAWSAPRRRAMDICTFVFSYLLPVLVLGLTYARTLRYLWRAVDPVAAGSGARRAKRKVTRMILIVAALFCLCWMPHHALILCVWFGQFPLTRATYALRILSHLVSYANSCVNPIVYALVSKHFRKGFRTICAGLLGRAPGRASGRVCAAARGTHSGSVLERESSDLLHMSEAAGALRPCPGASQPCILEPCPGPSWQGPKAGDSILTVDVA", "test": "Displacement of [125I]Galanin from human recombinant GAL2 receptor expressed in CHO cells", "format": "cell-based", "settings": "concentration not given here"}, "[12]": {"biological_target": "T1, Trace amine-associated receptor 1 (Mus musculus, UniProt Q923Y8)", "T1 sequence (Q923Y8 whole entry)": "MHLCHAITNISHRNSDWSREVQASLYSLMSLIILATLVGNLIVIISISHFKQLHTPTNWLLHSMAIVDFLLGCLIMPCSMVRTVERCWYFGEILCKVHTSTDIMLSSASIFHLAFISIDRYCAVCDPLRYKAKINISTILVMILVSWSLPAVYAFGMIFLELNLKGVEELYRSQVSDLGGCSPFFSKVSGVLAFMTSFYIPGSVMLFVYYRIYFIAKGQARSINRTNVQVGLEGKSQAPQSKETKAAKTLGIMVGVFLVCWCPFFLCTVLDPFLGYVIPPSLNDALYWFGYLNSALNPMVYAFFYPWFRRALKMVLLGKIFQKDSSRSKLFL", "test": "Antagonist activity at mouse TAAR1 assessed as reversal of endogenous beta-PEA effect", "format": "functional", "summary_of_the_method": "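Mouse TAAR1 antagonist dose–response run as an in vitro cAMP functional assay. Efficacy is the reversal of the effect of the endogenous agonist β-PEA, with 100% efficacy defined as 0% min% stim. Values are averages of at least two independent experiments.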"}, "[13]": {"biological_target": "Adenosine receptor A2a (Homo sapiens) (UniProt P29274)", "test": "Displacement of [3H]CGS21680 from human recombinant A2A receptor expressed in HEK293 cells", "format": "cell-based", "settings": "concentration not given here"}, "[14]": {"biological_target": "Somatostatin receptor (Mus musculus) (UniProt P30935+O08858+P30875+P30873+P49660)", "test": "Inhibition of mouse somatostatin receptor at 10 uM", "format": "protein assay"}, "[15]": {"biological_target": "Adenosine receptor A3 (Homo sapiens) (UniProt P0DMS8)", "sequence (P0DMS8 whole entry)": "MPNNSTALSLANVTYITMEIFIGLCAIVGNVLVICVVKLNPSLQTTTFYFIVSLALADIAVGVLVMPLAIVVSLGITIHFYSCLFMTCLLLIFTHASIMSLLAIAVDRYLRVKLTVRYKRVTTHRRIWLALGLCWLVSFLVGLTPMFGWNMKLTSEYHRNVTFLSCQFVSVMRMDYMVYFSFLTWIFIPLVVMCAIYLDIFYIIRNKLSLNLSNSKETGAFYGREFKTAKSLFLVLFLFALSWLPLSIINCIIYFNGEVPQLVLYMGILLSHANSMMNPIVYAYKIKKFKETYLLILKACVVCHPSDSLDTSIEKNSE", "test": "Displacement of [3H]AB-MECA from human recombinant A3 receptor expressed in HEK293 cells", "format": "cell-based", "settings": "concentration not given here"}, "[16]": {"biological_target": "Sodium-dependent dopamine transporter (Homo sapiens) (UniProt Q01959)", "test": "Inhibition of human dopamine transporter at 10 uM"}, "[17]": {"biological_target": "T1, Trace amine-associated receptor 1", "test": "Inhibition of mouse TAAR1"}, "[18]": {"test": "Volume of distribution at steady state in mouse at 2.5 mg/kg, iv", "format": "ADME, organism-based", "design": "dose 2.5 mg/kg, route intravenous", "settings": "in vivo, read-out: Vdss", "summary_of_the_method": "as §1"}, "[19]": {"species": "Rattus norvegicus", "test": "Displacement of [3H]flunitrazepam from BZD receptor in rat cerebral cortex", "format": "tissue-based", "settings": "concentration not given here"}, "[20]": {"biological_target": "Neuropeptide Y receptor type 2 (Homo sapiens) (UniProt P49146)", "test": "Displacement of [125I]peptide YY from human recombinant Y2 receptor expressed in KAN-TS cells", "format": "cell-based", "settings": "concentration not given here"}, "[21]": {"test": "Cmax in mouse at 5 mg/kg, ip", "format": "ADME, organism-based", "design": "dose 5 mg/kg, route intraperitoneal", "settings": "in vivo", "summary_of_the_method": "(§2)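 Single-dose pharmacokinetics in mice comparing parenteral routes: intravenous at 2.5 mg/kg and intraperitoneal at 5 mg/kg. Plasma concentrations were followed over time. Bioavailability was derived for the ip route, and Cmax was taken from the ip plasma profile.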"}, "[22]": {"biological_target": "Melanocortin receptor 4 (Homo sapiens) (UniProt P32245)", "sequence (P32245 whole entry)": "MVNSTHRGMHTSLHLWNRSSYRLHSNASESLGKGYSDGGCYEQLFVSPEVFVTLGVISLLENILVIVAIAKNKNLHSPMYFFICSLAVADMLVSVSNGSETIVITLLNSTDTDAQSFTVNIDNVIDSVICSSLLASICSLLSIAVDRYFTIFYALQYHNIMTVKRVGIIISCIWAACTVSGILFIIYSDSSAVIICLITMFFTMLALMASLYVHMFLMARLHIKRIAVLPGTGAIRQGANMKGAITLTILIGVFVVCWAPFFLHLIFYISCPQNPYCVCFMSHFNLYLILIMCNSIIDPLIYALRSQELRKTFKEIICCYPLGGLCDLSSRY", "test": "Displacement of [125I]NDP-a-MSH from human recombinant MC4 receptor expressed in CHO cells", "format": "cell-based", "settings": "concentration not given here"}, "[23]": {"biological_target": "5-hydroxytryptamine receptor 7 (Homo sapiens) (UniProt P34969)", "test": "Displacement of [3H]LSD from human recombinant 5HT7 receptor expressed in CHO cells", "format": "cell-based", "settings": "concentration not given here"}, "[24]": {"biological_target": "5-hydroxytryptamine receptor 3A (Homo sapiens) (UniProt P46098)", "test": "Displacement of [3H]BRL 43694 from human recombinant 5HT3 receptor expressed in CHO cells", "format": "cell-based", "settings": "concentration not given here"}, "[25]": {"biological_target": "Muscarinic acetylcholine receptor M1 (Homo sapiens) (UniProt P11229)", "sequence (P11229 whole entry)": "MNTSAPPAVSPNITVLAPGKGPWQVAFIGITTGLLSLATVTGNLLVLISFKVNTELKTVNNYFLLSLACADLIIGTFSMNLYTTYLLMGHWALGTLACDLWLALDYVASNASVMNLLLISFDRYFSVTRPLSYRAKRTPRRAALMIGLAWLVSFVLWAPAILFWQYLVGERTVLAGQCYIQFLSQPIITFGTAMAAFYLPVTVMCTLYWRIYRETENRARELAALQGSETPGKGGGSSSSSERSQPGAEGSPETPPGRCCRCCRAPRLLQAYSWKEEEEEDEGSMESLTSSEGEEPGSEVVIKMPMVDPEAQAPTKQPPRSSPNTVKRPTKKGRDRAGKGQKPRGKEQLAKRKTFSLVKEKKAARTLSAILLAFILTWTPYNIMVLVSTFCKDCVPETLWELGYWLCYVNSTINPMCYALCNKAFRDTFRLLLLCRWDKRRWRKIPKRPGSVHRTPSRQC", "test": "Displacement of [3H]pirenzepine from human recombinant muscarinic M1 receptor expressed in CHO cells", "format": "cell-based", "settings": "concentration not given here"}, "[26]": {"biological_target": "5-hydroxytryptamine receptor 1A (Homo sapiens) (UniProt P08908)", "sequence (P08908 whole entry)": "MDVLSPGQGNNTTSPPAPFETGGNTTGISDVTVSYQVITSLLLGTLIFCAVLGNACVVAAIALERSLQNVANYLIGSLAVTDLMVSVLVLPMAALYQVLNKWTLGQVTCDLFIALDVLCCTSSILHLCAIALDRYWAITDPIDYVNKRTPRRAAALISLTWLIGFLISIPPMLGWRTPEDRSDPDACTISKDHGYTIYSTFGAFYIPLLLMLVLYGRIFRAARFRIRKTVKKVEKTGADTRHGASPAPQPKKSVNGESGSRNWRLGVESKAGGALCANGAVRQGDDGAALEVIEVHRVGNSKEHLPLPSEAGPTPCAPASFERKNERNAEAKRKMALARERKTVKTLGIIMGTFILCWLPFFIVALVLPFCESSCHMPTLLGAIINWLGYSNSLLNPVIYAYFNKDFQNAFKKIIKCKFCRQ", "test": "Displacement of [3H]8-OH-DPAT from human recombinant 5HT1A receptor expressed in HEK293 cells", "format": "cell-based", "settings": "concentration not given here"}, "[27]": {"test": "Half life in mouse at 2.5 mg/kg, iv", "format": "ADME, organism-based", "design": "dose 2.5 mg/kg, route intravenous", "settings": "in vivo", "summary_of_the_method": "as §2"}, "[28]": {"biological_target": "Trace amine-associated receptor 1 (Rattus norvegicus, UniProt Q923Y9)", "test": "Inhibition of rat TAAR1", "summary_of_the_method": "(§3)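 In vitro cAMP functional assay with antagonism read as reversal of the response to the endogenous agonist beta-PEA. Efficacy was scaled so that 100% equals 0% minimum stimulation. Residual beta-PEA stimulation was taken at the highest test-compound concentration. Values are means of at least two independent experiments, with duplicates typically within a twofold margin.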"}, "[29]": {"biological_target": "Mu-type opioid receptor (Homo sapiens) (UniProt P35372)", "sequence (P35372 whole entry)": "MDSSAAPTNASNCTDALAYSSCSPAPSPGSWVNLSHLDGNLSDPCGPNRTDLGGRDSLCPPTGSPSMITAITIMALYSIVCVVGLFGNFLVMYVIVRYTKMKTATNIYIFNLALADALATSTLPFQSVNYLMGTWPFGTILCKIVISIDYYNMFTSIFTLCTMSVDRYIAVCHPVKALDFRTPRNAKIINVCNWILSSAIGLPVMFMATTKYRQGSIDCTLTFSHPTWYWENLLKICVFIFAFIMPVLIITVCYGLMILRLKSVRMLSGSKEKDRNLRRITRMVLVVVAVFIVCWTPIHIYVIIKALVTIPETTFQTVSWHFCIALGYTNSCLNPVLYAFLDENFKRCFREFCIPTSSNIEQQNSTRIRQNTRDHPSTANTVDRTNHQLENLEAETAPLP", "test": "Displacement of [3H]DAMGO from human recombinant mu opioid receptor expressed in HEK293 cells", "format": "cell-based", "settings": "concentration not given here"}, "[30]": {"system": "CHO", "test": "Displacement of [3H]DADLE from human recombinant delta 2 opioid receptor expressed in CHO cells", "format": "cell-based", "settings": "dose or concentration not given here"}, "[31]": {"biological_target": "Beta-1 adrenergic receptor (Homo sapiens) (UniProt P08588)", "test": "Displacement of [3H](-)CGP 12177 from human recombinant beta1 receptor expressed in HEK293 cells", "format": "cell-based", "settings": "concentration not given here"}, "[32]": {"biological_target": "T2, Trace amine-associated receptor 1 (Homo sapiens, UniProt Q96RJ0)", "T2 sequence (Q96RJ0 whole entry)": "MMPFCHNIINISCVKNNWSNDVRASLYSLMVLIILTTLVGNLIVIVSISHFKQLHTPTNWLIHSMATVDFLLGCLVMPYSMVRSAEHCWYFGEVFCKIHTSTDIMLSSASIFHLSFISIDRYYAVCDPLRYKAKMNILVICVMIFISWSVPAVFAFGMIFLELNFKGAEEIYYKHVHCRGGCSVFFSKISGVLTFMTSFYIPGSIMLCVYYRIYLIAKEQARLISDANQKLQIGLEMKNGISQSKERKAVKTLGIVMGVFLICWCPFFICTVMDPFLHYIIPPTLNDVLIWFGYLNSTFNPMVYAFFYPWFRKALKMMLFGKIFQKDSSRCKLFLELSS", "test": "Antagonist activity at human TAAR1 assessed as reversal of endogenous beta-PEA effect", "format": "functional", "summary_of_the_method": "as §3"}}, "data": [{"smiles": "CCOc1cccc(NC(=O)c2ccc(N3CCCC3)c(C(F)(F)F)c2)c1", "values": [{"measurement": "inhibition", "setting": "[1]", "result": 25, "unit": "%"}, {"measurement": "inhibition", "setting": "[2]", "result": 21, "unit": "%"}, {"measurement": "inhibition", "setting": "[3]", "result": 44, "unit": "%"}, {"measurement": "inhibition", "setting": "[4]", "result": 53, "unit": "%"}, {"measurement": "Kp", "setting": "[5]", "result": 0.5}, {"measurement": "inhibition", "setting": "[6]", "result": 21, "unit": "%"}, {"measurement": "inhibition", "setting": "[7]", "result": 2, "unit": "%"}, {"measurement": "inhibition", "setting": "[8]", "result": 6, "unit": "%"}, {"measurement": "inhibition", "setting": "[9]", "result": -5, "unit": "%"}, {"measurement": "inhibition", "setting": "[10]", "result": 8, "unit": "%"}, {"measurement": "inhibition", "setting": "[11]", "result": 13, "unit": "%"}, {"measurement": "IC50", "setting": "[12]", "result": 28, "unit": "nM"}, {"measurement": "inhibition", "setting": "[13]", "result": 13, "unit": "%"}, {"measurement": "inhibition", "setting": "[14]", "result": 7, "unit": "%"}, {"measurement": "inhibition", "setting": "[15]", "result": 80, "unit": "%"}, {"measurement": "inhibition", "setting": "[16]", "result": 43, "unit": "%"}, {"measurement": "Ki", "setting": "[17]", "result": 0.9, "unit": "nM"}, {"measurement": "Vd", "setting": "[18]", "result": 3.7, "unit": "L/kg"}, {"measurement": "inhibition", "setting": "[19]", "result": -8, "unit": "%"}, {"measurement": "inhibition", "setting": "[20]", "result": 6, "unit": "%"}, {"measurement": "Cmax", "setting": "[21]", "result": 590, "unit": "ng/mL"}, {"measurement": "inhibition", "setting": "[22]", "result": -2, "unit": "%"}, {"measurement": "inhibition", "setting": "[23]", "result": 10, "unit": "%"}, {"measurement": "inhibition", "setting": "[24]", "result": 9, "unit": "%"}, {"measurement": "inhibition", "setting": "[25]", "result": 4, "unit": "%"}, {"measurement": "inhibition", "setting": "[26]", "result": 4, "unit": "%"}, {"measurement": "half-life", "setting": "[27]", "result": 1.9, "unit": "h"}, {"measurement": "Ki", "setting": "[28]", "result": 942, "unit": "nM"}, {"measurement": "inhibition", "setting": "[29]", "result": 42, "unit": "%"}, {"measurement": "inhibition", "setting": "[30]", "result": 28, "unit": "%"}, {"measurement": "inhibition", "setting": "[31]", "result": 4, "unit": "%"}, {"measurement": "IC50", "setting": "[32]", "result": 7490, "unit": "nM"}]}]}
